Measurements published in publication PMC13416249 (Proceedings of the National Academy of Sciences of the …, 2026).
One block for each compound: values may come before it.

Key:
[1] = system: P. falciparum isolates from the Brazilian Western Amazon; experiment: Ex vivo schizont maturation test on patient isolates; type: cell-based; conditions: Plasmodium falciparum, in Homo sapiens, read-out: median EC50
Method in brief: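 Isolates came from monoinfected patients in Porto Velho, Rondônia, and were exposed to test compound. Thick films were stained with 5% Giemsa and schizonts counted. Counts were normalized to drug-free controls to calculate EC50.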

[2] = system: P. falciparum 3D7; experiment: Parasite reduction ratio; type: cell-based, Plasmodium falciparum; conditions: 10X IC50 of each compound
Method in brief: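 Parasite reduction ratio followed an established protocol, with each compound held at a fixed multiple of its potency. Parasite regrowth was detected by P. falciparum LDH assay. Data are mean ± SD.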

[3] = system: P. falciparum NF54 strain expressing a Nanoluciferase reporter; experiment: Asexual replication stage-specificity assay, nanoluciferase readout; type: cell-based, Plasmodium falciparum; conditions: ring-synchronized; 5 µM KNX-115, 1 µM DHA
Method in brief: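 NF54-ENL nanoluciferase reporter parasites were synchronized at the ring stage and treated with test compound. Vehicle (0.1% DMSO) and 1 µM dihydroartemisinin served as controls. Nanoluciferase activity was followed over time and compared with the control cultures.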

[4] = system: P. falciparum stage III-IV gametocytes; experiment: Gametocyte viability assay; type: cell-based, Plasmodium falciparum
[5] = biological target: T1, full-length PfMyoA (Plasmodium falciparum, UniProt Q8IDR3); experiment: Actin-activated PfMyoA ATPase assay; type: biochemical; conditions: read-out: IC50, actin-activated myosin ATPase, 15 µM actin
T1 sequence (Q8IDR3 1-818): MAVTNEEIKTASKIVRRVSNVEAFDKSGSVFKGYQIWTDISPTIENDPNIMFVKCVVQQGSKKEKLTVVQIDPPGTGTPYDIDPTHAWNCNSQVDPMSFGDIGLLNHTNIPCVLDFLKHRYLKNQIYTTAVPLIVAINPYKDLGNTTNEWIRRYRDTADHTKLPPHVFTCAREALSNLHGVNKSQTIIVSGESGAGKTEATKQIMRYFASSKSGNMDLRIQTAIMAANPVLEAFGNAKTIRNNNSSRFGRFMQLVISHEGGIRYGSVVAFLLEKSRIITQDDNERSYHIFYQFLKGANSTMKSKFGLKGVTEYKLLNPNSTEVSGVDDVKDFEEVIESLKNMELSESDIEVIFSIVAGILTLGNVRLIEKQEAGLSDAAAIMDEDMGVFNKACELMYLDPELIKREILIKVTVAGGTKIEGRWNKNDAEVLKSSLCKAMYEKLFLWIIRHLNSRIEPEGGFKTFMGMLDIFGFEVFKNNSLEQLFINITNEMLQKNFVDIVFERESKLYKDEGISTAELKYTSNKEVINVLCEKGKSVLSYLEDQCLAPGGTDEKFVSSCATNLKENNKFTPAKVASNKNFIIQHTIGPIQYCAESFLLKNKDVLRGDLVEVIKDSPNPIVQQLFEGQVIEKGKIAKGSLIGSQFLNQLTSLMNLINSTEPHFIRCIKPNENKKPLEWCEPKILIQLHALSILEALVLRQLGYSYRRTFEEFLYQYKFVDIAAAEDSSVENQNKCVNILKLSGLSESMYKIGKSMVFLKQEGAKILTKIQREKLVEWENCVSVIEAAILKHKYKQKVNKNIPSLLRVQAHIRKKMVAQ
T1 sequence (Q8IJM4 1-134 partner): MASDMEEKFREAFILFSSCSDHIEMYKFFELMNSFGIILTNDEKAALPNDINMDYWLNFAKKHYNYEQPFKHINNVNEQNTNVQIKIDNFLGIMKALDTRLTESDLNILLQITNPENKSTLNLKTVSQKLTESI
T1 sequence (Q8I4W8 1-204 partner): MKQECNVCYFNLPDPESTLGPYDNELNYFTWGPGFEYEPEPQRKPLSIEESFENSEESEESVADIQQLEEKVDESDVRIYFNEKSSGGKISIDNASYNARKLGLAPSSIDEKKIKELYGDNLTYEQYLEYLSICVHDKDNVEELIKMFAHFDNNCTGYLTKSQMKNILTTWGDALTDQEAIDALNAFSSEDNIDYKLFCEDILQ

- EC50 [1]: 1260 nM
SMILES: CCN(CC)CCCC(C)Nc1ccnc2cc(Cl)ccc12 (stereo not drawn) [chloroquine]

SMILES: CCc1nc(N)nc(N)c1-c1ccc(Cl)cc1 [pyrimethamine]
- lag before killing [2]: 24 h

SMILES: C[C@H]1[C@@H](O)O[C@@H]2O[C@@]3(C)CC[C@H]4[C@H](C)CC[C@@H]1[C@@]24OO3 [DHA, dihydroartemisinin]
- parasite replication over time (luciferase activity) [3]: rapid killing of the parasites
- effect on gametocyte viability [4]: showed inhibition

- EC50 [1]: 3.5 nM
SMILES: C[C@H]1[C@H](OC(=O)CCC(=O)O)O[C@@H]2O[C@@]3(C)CC[C@H]4[C@H](C)CC[C@@H]1[C@@]24OO3 [artesunate]

- IC50 [5]: 400 ± 100 nM
SMILES: COc1ccc(C2(NCc3c[nH]nc3-c3cccs3)CC2)cc1 [KNX-002]
